Test results: ChEMBL document CHEMBL6078622, “Enhancing outer membrane permeability of tetracycline antibiotics in P. aeruginosa using TOB-CIP conjugates” (RSC Med Chem, 2024)

What was measured:
Type in all cases: functional
Pseudomonas aeruginosa [1] = assay: Synergistic antibacterial activity against Pseudomonas aeruginosa PA264 assessed as fractional inhibitory concentration index in presence of minocycline by checkerboard assay
Pseudomonas aeruginosa [2] = assay: Synergistic antibacterial activity against Pseudomonas aeruginosa PA259 in presence of minocycline by checkerboard assay
Pseudomonas aeruginosa [3] = assay: Synergistic antibacterial activity against Pseudomonas aeruginosa PA264 assessed as fold change in doxycycline MIC by CLSI based broth-microdilution method relative to doxycycline alone
Pseudomonas aeruginosa [4] = assay: Antibacterial activity against Pseudomonas aeruginosa PA114228 assessed as tigecycline MIC by CLSI based broth-microdilution method
Pseudomonas aeruginosa [5] = assay: Antibacterial activity against Pseudomonas aeruginosa PA101243 assessed as minocycline MIC by CLSI based broth-microdilution method
Pseudomonas aeruginosa [6] = assay: Synergistic antibacterial activity against Pseudomonas aeruginosa PA264 assessed as fold change in eravacycline MIC by CLSI based broth-microdilution method relative to eravacycline alone
Pseudomonas aeruginosa [7] = assay: Antibacterial activity against Pseudomonas aeruginosa PAO1 assessed as inhibition of visible bacterial growth by CLSI based broth-microdilution method
Pseudomonas aeruginosa [8] = assay: Synergistic antibacterial activity against Pseudomonas aeruginosa PA100036 assessed as fractional inhibitory concentration index in presence of eravacycline by checkerboard assay
Pseudomonas aeruginosa [9] = assay: Antibacterial activity against Pseudomonas aeruginosa PAO1 assessed as inhibition of bacterial growth by measuring fold change in MIC in presence of 5 % fetal bovine serum by CLSI protocol based assay
Pseudomonas aeruginosa [10] = assay: Synergistic antibacterial activity against Pseudomonas aeruginosa PA262 in presence of minocycline by checkerboard assay
Pseudomonas aeruginosa [11] = assay: Synergistic antibacterial activity against Pseudomonas aeruginosa PA259 in presence of eravacycline by checkerboard assay
Pseudomonas aeruginosa [12] = assay: Synergistic antibacterial activity against Pseudomonas aeruginosa PA262 in presence of eravacycline by checkerboard assay
Pseudomonas aeruginosa [13] = assay: Synergistic antibacterial activity against Pseudomonas aeruginosa PA259 assessed as fold change in doxycycline MIC by CLSI based broth-microdilution method relative to doxycycline alone
Pseudomonas aeruginosa [14] = assay: Antibacterial activity against Pseudomonas aeruginosa PA200 assessed as doxycycline MIC by CLSI based broth-microdilution method
Escherichia coli = assay: Antibacterial activity against Escherichia coli ATCC 25922 assessed as inhibition of visible bacterial growth by CLSI based broth-microdilution method
Pseudomonas aeruginosa [15] = assay: Synergistic antibacterial activity against Pseudomonas aeruginosa PA200 in presence of tigecycline by checkerboard assay
Pseudomonas aeruginosa [16] = assay: Synergistic antibacterial activity against Pseudomonas aeruginosa PA101243 assessed as fractional inhibitory concentration index in presence of minocycline by checkerboard assay
Pseudomonas aeruginosa [17] = assay: Synergistic antibacterial activity against Pseudomonas aeruginosa PA100036 assessed as fold change in minocycline MIC by CLSI based broth-microdilution method relative to minocycline alone
Pseudomonas aeruginosa [18] = assay: Antibacterial activity against Pseudomonas aeruginosa PA200 assessed as tigecycline MIC by CLSI based broth-microdilution method
Pseudomonas aeruginosa [19] = assay: Synergistic antibacterial activity against Pseudomonas aeruginosa PA095 in presence of minocycline by checkerboard assay
Pseudomonas aeruginosa [20] = assay: Synergistic antibacterial activity against Pseudomonas aeruginosa PA264 assessed as fractional inhibitory concentration index in presence of doxycycline by checkerboard assay
Pseudomonas aeruginosa [21] = assay: Synergistic antibacterial activity against Pseudomonas aeruginosa PA264 in presence of doxycycline by checkerboard assay
Pseudomonas aeruginosa [22] = assay: Antibacterial activity against Pseudomonas aeruginosa PA101243 assessed as inhibition of visible bacterial growth by CLSI based broth-microdilution method
Escherichia [23] = assay: Synergistic antibacterial activity against Escherichia 107115 assessed as fold change in minocycline MIC by CLSI based broth-microdilution method relative to minocycline alone
Method in brief: (§1)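 Checkerboard combination assay against E. coli EC107115 (MDR) and EC94474 (colistin-resistant), run in biological duplicates; the fold change is the tetracycline MIC in combination relative to its MIC alone.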

Pseudomonas aeruginosa [24] = assay: Antibacterial activity against Pseudomonas aeruginosa PA095 assessed as tigecycline MIC by CLSI based broth-microdilution method
Pseudomonas aeruginosa [25] = assay: Synergistic antibacterial activity against Pseudomonas aeruginosa PA114228 in presence of tigecycline by checkerboard assay
Pseudomonas aeruginosa [26] = assay: Synergistic antibacterial activity against Pseudomonas aeruginosa PAO1 assessed as fold change in minocycline MIC by checkerboard analysis relative to minocycline alone
Pseudomonas aeruginosa [27] = assay: Synergistic antibacterial activity against Pseudomonas aeruginosa PA100036 assessed as fold change in tigecycline MIC by CLSI based broth-microdilution method relative to tigecycline alone
Pseudomonas aeruginosa [28] = assay: Synergistic antibacterial activity against Pseudomonas aeruginosa PA259 assessed as fractional inhibitory concentration index in presence of tigecycline by checkerboard assay
Pseudomonas aeruginosa [29] = assay: Synergistic antibacterial activity against Pseudomonas aeruginosa PA101243 assessed as fold change in eravacycline MIC by CLSI based broth-microdilution method relative to eravacycline alone
Pseudomonas aeruginosa [30] = assay: Synergistic antibacterial activity against Pseudomonas aeruginosa PA101243 assessed as fractional inhibitory concentration index in presence of eravacycline by checkerboard assay
Pseudomonas aeruginosa [31] = assay: Synergistic antibacterial activity against Pseudomonas aeruginosa PA100036 assessed as fold change in eravacycline MIC by CLSI based broth-microdilution method relative to eravacycline alone
Pseudomonas aeruginosa [32] = assay: Antibacterial activity against Pseudomonas aeruginosa PA264 assessed as doxycycline MIC by CLSI based broth-microdilution method
Pseudomonas aeruginosa [33] = assay: Synergistic antibacterial activity against Pseudomonas aeruginosa PA259 assessed as fold change in eravacycline MIC by CLSI based broth-microdilution method relative to eravacycline alone
Pseudomonas aeruginosa [34] = assay: Synergistic antibacterial activity against Pseudomonas aeruginosa PA095 assessed as fold change in tigecycline MIC by CLSI based broth-microdilution method relative to tigecycline alone
Pseudomonas aeruginosa [35] = assay: Synergistic antibacterial activity against Pseudomonas aeruginosa PA200 assessed as fractional inhibitory concentration index in presence of minocycline by checkerboard assay
Pseudomonas aeruginosa [36] = assay: Antibacterial activity against Pseudomonas aeruginosa PA114228 assessed as inhibition of visible bacterial growth by CLSI based broth-microdilution method
Pseudomonas aeruginosa [37] = assay: Synergistic antibacterial activity against Pseudomonas aeruginosa PAO1 assessed as fold change in doxycycline MIC by checkerboard analysis relative to doxycycline alone
Pseudomonas aeruginosa [38] = assay: Synergistic antibacterial activity against Pseudomonas aeruginosa PA095 assessed as fractional inhibitory concentration index in presence of tigecycline by checkerboard assay
Pseudomonas aeruginosa [39] = assay: Synergistic antibacterial activity against Pseudomonas aeruginosa PA101243 in presence of doxycycline by checkerboard assay
Acinetobacter baumannii = assay: Antibacterial activity against Acinetobacter baumannii ATCC 17978 assessed as inhibition of visible bacterial growth by CLSI based broth-microdilution method
Pseudomonas aeruginosa [40] = assay: Antibacterial activity against Pseudomonas aeruginosa PA114228 assessed as minocycline MIC by CLSI based broth-microdilution method
Escherichia [41] = assay: Synergistic antibacterial activity against Escherichia 94474 assessed as fold change in minocycline MIC by CLSI based broth-microdilution method relative to minocycline alone; method in brief: as §1
Pseudomonas aeruginosa [42] = assay: Antibacterial activity against Pseudomonas aeruginosa PA095 assessed as minocycline MIC by CLSI based broth-microdilution method

Cl.Cl.Cl.Cl.Cl.Cl.NC[C@H]1O[C@H](O[C@H]2[C@H](OCCCCCCCCCCCCNC(=O)c3cn(C4CC4)c4cc(N5CCNCC5)c(F)cc4c3=O)[C@@H](O[C@H]3O[C@H](CO)[C@@H](O)[C@H](N)[C@H]3O)[C@H](N)C[C@@H]2N)[C@H](N)C[C@@H]1O
fractional inhibitory concentration index (FICI) (Pseudomonas aeruginosa [1]): 0.031 | MIC (Pseudomonas aeruginosa [2]): 8 µg/mL | fold change (FC) (Pseudomonas aeruginosa [3]): 16 | MIC (Pseudomonas aeruginosa [4]): 16 µg/mL | MIC (Pseudomonas aeruginosa [5]): 2 µg/mL | fold change (FC) (Pseudomonas aeruginosa [6]): 64 | MIC (Pseudomonas aeruginosa [7]): > 128 µg/mL | fractional inhibitory concentration index (FICI) (Pseudomonas aeruginosa [8]): 0.008 | fold change (FC) (Pseudomonas aeruginosa [9]): >128 | MIC (Pseudomonas aeruginosa [10]): 8 µg/mL | MIC (Pseudomonas aeruginosa [11]): 8 µg/mL | MIC (Pseudomonas aeruginosa [12]): 8 µg/mL | fold change (FC) (Pseudomonas aeruginosa [13]): 128 | MIC (Pseudomonas aeruginosa [14]): 2 µg/mL | MIC (Escherichia coli): > 128 µg/mL | MIC (Pseudomonas aeruginosa [15]): 8 µg/mL | fractional inhibitory concentration index (FICI) (Pseudomonas aeruginosa [16]): 0.25 | fold change (FC) (Pseudomonas aeruginosa [17]): 256 | MIC (Pseudomonas aeruginosa [18]): 0.25 µg/mL | MIC (Pseudomonas aeruginosa [19]): 2 µg/mL | fractional inhibitory concentration index (FICI) (Pseudomonas aeruginosa [20]): 0.015 | MIC (Pseudomonas aeruginosa [21]): 8 µg/mL | MIC (Pseudomonas aeruginosa [22]): > 128 µg/mL | fold change (FC) (Escherichia [23]): 32 | MIC (Pseudomonas aeruginosa [24]): 2 µg/mL | MIC (Pseudomonas aeruginosa [25]): 8 µg/mL | fold change (FC) (Pseudomonas aeruginosa [26]): 64 | fold change (FC) (Pseudomonas aeruginosa [27]): 64 | fractional inhibitory concentration index (FICI) (Pseudomonas aeruginosa [28]): 0.002 | fold change (FC) (Pseudomonas aeruginosa [29]): 4 | fractional inhibitory concentration index (FICI) (Pseudomonas aeruginosa [30]): 0.625 | fold change (FC) (Pseudomonas aeruginosa [31]): 256 | MIC (Pseudomonas aeruginosa [32]): 0.5 µg/mL | fold change (FC) (Pseudomonas aeruginosa [33]): 512 | fold change (FC) (Pseudomonas aeruginosa [34]): 2 | fractional inhibitory concentration index (FICI) (Pseudomonas aeruginosa [35]): 0.312 | MIC (Pseudomonas aeruginosa [36]): > 128 µg/mL | fold change (FC) (Pseudomonas aeruginosa [37]): 64 | fractional inhibitory concentration index (FICI) (Pseudomonas aeruginosa [38]): 0.265 | MIC (Pseudomonas aeruginosa [39]): 8 µg/mL | MIC (Acinetobacter baumannii): > 128 µg/mL | MIC (Pseudomonas aeruginosa [40]): 64 µg/mL | fold change (FC) (Escherichia [41]): 8 | MIC (Pseudomonas aeruginosa [42]): 1 µg/mL
